# In article PMC4535927 (Angewandte Chemie (International ed. in English), 2015):
# Entries after “also recorded” stand apart in the source; their conditions may differ.
# Key:
# RET^V804M [1] = target: T1, RET^V804M (Homo sapiens, UniProt P07949, V804M); conditions: cited from earlier work
# VEGFR2 [2] = target: T2, VEGFR2 (Homo sapiens, UniProt P35968); assay: VEGFA-induced VEGFR2 phosphorylation in HUVEC cells; assay type: cell-based; conditions: 1.0 nM, endogenous level
# RET = RET (Homo sapiens, UniProt P07949); assay: RET kinase microfluidics separation based assay; assay type: biochemical; conditions: read-out: IC50, RET; [ATP] = 190 μM; means of at least three experiments
# Chain of RET (P07949 29-1114): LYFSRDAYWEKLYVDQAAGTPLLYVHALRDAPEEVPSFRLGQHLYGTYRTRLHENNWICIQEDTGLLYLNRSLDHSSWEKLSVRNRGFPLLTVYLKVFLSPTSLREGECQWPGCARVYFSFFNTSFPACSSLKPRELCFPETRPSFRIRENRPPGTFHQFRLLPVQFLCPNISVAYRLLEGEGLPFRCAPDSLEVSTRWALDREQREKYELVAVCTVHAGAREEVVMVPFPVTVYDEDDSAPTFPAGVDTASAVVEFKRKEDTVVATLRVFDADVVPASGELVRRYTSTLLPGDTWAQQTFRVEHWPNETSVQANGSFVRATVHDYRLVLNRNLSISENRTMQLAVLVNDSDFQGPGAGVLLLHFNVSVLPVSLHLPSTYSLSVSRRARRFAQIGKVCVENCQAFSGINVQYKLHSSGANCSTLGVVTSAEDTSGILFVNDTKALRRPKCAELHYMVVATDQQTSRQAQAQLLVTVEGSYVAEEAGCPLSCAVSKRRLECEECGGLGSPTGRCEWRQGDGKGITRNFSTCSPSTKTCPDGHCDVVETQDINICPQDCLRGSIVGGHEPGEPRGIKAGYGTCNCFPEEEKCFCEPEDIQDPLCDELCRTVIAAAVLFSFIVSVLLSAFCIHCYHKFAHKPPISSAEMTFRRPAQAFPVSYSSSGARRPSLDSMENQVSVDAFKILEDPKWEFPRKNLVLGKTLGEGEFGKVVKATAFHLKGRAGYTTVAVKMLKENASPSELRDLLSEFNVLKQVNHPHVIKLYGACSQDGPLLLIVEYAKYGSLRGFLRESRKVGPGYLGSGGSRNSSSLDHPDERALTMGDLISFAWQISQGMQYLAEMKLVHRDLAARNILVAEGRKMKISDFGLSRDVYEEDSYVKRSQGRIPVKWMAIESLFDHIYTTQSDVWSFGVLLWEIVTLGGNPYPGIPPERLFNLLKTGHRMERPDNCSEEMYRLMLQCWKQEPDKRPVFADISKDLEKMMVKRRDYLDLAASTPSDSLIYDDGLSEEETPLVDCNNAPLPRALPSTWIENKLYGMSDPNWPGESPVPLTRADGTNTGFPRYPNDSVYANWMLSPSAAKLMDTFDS
# Outline: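 Recombinant RET activity measured by a microfluidic separation-based kinase assay at [ATP] 190 µM. IC50 values are means of at least three independent experiments.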
# NIH3T3 RET^C634Y cells = assay: In vitro cell proliferation of NIH3T3 RET C634Y; assay type: cell-based; conditions: read-out: IC50, cell proliferation
# [3] = One-week tolerability in mice; assay type: in vivo; conditions: increased linearly with dose, doses up to 100.0 mg/kg
# RET^V804M [4] = target: T1, RET^V804M; assay: RET V804M kinase microfluidics separation based assay; assay type: biochemical; conditions: read-out: IC50, RET^V804M; [ATP] = 190 μM
# VEGFR2 [5] = target: T2, VEGFR2; assay: VEGFA-induced VEGFR2 phosphorylation in transfected HEK293 cells; assay type: cell-based; conditions: 1.0 nM
# RET^V804L = RET^V804L (Homo sapiens, UniProt P07949, V804L); assay: Cell-based RET inhibition, RET V804L
# Chain of RET^V804L (P07949 29-1114 V804L): as the sequence (P07949 29-1114) above, with V776L counted along it
# RET^V804M [6] = target: T1, RET^V804M; assay: Cell-based RET inhibition, RET V804M
# RET oncoproteins = assay: Cell-based phosphorylation of all tested RET oncoproteins; conditions: 1.0 nM
# RET^C634R = RET^C634R (Homo sapiens, UniProt P07949, C634R); assay: Cell-based RET inhibition, oncogenic RET C634R; conditions: compared with predecessor compounds 1, 2 and 3a
# Chain of RET^C634R (P07949 29-1114 C634R): as the sequence (P07949 29-1114) above, with C606R counted along it
# RET^M918T = RET^M918T (Homo sapiens, UniProt P07949, M918T); assay: Cell-based RET inhibition, oncogenic RET M918T
# Chain of RET^M918T (P07949 29-1114 M918T): as the sequence (P07949 29-1114) above, with M890T counted along it
# RET^C634Y = RET^C634Y (Homo sapiens, UniProt P07949, C634Y); assay: RET C634Y tyrosine phosphorylation in NIH3T3 fibroblasts; assay type: cell-based
# Chain of RET^C634Y (P07949 29-1114 C634Y): as the sequence (P07949 29-1114) above, with C606Y counted along it
# VEGFR2 [7] = target: T2, VEGFR2; assay: VEGFR2 kinase microfluidics separation based assay; assay type: biochemical; conditions: read-out: IC50, VEGFR2; [ATP] = 190 μM
# [8] = Pharmacokinetic properties; conditions: in vivo
# NIH3T3 RET^C634Y tumors = assay: Tumors induced by NIH3T3 RET C634Y cells in nu/nu mice; assay type: in vivo
# Outline: (§1)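 Immunodeficient nu/nu mice were injected with NIH3T3 fibroblasts transformed by RET C634Y or by HRas G12V (Ras control). Before tumors appeared, mice received test compound orally at 1.0, 3.0 or 10.0 mg/kg/day or were left untreated. Tumor formation was scored. Tumor tissue was analysed for RET and VEGFR2 phosphorylation and for MAPK and mTOR signaling.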
# NIH3T3 HRas^G12V tumors = assay: Tumors induced by NIH3T3 HRas G12V cells in nu/nu mice; assay type: in vivo
# Outline: as §1
# parental NIH3T3 cells = assay: Growth of parental NIH3T3 cells; assay type: cell-based; conditions: up to 100.0 nM
# T1 sequence (P07949 29-1114 V804M): as the sequence (P07949 29-1114) above, with V776M counted along it
# T2 sequence (P35968 20-1356): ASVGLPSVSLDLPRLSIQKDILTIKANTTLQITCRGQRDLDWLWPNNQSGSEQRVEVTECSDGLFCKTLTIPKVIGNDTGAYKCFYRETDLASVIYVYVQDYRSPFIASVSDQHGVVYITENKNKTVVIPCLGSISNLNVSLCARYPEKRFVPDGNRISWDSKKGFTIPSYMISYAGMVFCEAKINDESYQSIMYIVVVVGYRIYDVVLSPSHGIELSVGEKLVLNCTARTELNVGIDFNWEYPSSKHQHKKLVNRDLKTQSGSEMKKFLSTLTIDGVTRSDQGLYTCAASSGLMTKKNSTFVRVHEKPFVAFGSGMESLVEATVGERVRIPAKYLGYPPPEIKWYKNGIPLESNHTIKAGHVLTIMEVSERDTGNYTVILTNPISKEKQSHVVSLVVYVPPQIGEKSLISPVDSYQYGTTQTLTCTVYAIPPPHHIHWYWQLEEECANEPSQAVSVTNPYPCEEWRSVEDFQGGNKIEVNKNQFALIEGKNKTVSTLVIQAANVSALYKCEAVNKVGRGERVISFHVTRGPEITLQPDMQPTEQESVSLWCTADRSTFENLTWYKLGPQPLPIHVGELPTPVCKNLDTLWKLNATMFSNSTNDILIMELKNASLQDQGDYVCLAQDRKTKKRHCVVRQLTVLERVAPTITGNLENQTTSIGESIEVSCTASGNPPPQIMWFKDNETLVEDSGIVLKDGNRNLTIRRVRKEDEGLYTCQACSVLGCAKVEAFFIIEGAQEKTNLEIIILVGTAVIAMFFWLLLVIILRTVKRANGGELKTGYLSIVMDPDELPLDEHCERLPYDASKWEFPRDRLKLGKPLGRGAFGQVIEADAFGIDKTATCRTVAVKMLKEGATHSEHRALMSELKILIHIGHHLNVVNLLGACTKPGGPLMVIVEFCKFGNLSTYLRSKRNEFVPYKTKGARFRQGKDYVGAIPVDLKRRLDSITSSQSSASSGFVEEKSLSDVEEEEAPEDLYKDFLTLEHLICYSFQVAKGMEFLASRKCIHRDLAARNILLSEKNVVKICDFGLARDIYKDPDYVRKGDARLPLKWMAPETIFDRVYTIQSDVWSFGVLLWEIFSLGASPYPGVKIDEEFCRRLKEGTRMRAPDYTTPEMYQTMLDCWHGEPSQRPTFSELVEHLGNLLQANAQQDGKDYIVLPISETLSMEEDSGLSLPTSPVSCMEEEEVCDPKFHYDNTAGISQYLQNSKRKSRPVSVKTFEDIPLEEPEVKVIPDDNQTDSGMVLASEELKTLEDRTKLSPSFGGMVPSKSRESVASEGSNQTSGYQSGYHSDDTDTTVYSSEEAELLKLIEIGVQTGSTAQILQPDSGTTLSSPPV
smiles,measurement,setting,value
COc1cc2nccc(Oc3ccc(NC(=O)C4(C(=O)Nc5ccc(F)cc5)CC4)cc3)c2cc1OC [cabozantinib],Response of RET^V804M to the drug,RET^V804M [1],refractory
Cn1cc(-c2ccc3c(c2)ncn3-c2ccc(CC(=O)Nc3cc(C(C)(C)C)on3)cc2)cn1 [Pz-1],VEGFA-induced VEGFR2 phosphorylation,VEGFR2 [2],inhibiting VEGFA-induced VEGFR2 phosphorylation
same,IC50,RET,< 1 nM
same,IC50,NIH3T3 RET^C634Y cells,0.5 nM
same,Alanine transaminase (ALT),[3],remaining within a normal range
same,IC50,RET^V804M [4],< 1 nM
same,VEGFA-induced VEGFR2 phosphorylation,VEGFR2 [5],inhibiting VEGFA-induced VEGFR2 phosphorylation
same,Activity against RET^V804L,RET^V804L,highly effective
same,Activity against RET^V804M,RET^V804M [6],highly effective
same,Phosphorylation of RET oncoproteins / clinically relevant RET mutants,RET oncoproteins,strongly inhibited
same,RET inhibitory activity towards oncogenic RET^C634R,RET^C634R,increased RET inhibitory activity
same,Activity against RET^M918T,RET^M918T,highly effective
same,RET^C634Y tyrosine phosphorylation,RET^C634Y,efficient inhibition
same,IC50,VEGFR2 [7],< 1 nM
same,Pharmacokinetic properties,[8],highly favorable
same,Formation of RET-driven tumors,NIH3T3 RET^C634Y tumors; 1.0 mg/kg/day per os,completely blocked; also recorded: abrogated formation of tumors
same,RET phosphorylation in tumor tissue,NIH3T3 RET^C634Y tumors; 1.0 mg/kg/day per os,blocked phosphorylation
same,VEGFR2 phosphorylation in tumors,"NIH3T3 RET^C634Y tumors; RET driven tumors, 1.0 mg/kg",inhibited VEGFR2 phosphorylation; also recorded: blocked phosphorylation
same,MAPK and mTOR mitogenic signaling cascades in tumors,NIH3T3 RET^C634Y tumors; RET-driven tumors,able to inhibit
same,Formation of tumors induced by RET^C634Y,"NIH3T3 RET^C634Y tumors; nu/nu mice, PO 1.0, 3.0 or 10.0 mg/kg/day",completely prevented formation of tumors
same,VEGFR2 phosphorylation in tumors,"NIH3T3 HRas^G12V tumors; Ras driven tumors, 1.0 mg/kg",inhibited VEGFR2 phosphorylation
same,MAPK signaling in tumors,"NIH3T3 HRas^G12V tumors; Ras tumors, 10.0 mg/kg",no effect
same,Growth inhibition,parental NIH3T3 cells,did not exert detectable growth inhibition
